The source made the active and inactive calls. The rule behind the calls is not given here.
Tests used:
[1] = target: T1, G-protein coupled receptor 6 (Homo sapiens, UniProt P46095); assay: Inverse agonist activity at human GPR6 expressed in CHO-K1 cells assessed as modulation of cAMP level incubated for 20 hrs by TR-FRET assay; format: functional, cell-based
Method in brief: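 T-REx-CHO-K1 cells stably carrying tetracycline-inducible human GPR6 were induced with 2.0 μg/mL doxycycline for 20 h at 37 °C. No agonist was added, since receptor constitutive activity is used. Compound in Krebs Ringer's buffer with 0.5% fatty acid free BSA for 45 min at 37 °C. cAMP read by Eu-cAMP tracer/ULight anti-cAMP antibody TR-FRET. Four-parameter logistic fit; EC50 is the mean of ≥2 experiments, triplicate concentrations.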

[2] = target: T1, G-protein coupled receptor 6; assay: Inverse agonist activity at human GPR6 expressed in CHO-K1 cells assessed as modulation of cAMP level incubated for 20 hrs by TR-FRET assay relative to control; format: functional, cell-based; details: filed as inverse agonist
Method in brief: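 T-REx-CHO-K1 cells stably carrying tetracycline-inducible human GPR6 were induced with 2.0 μg/mL doxycycline for 20 h at 37 °C. Constitutive activity was measured with no agonist. Compound in Krebs Ringer's buffer with 0.5% fatty-acid-free BSA was added for 45 min at 37 °C. Eu-cAMP tracer (10 min) and ULight anti-cAMP antibody (1 h, RT) followed for TR-FRET. Four-parameter logistic fit; ≥2 experiments, triplicate.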

Cytochrome P450 2D6 = Cytochrome P450 2D6 (Homo sapiens, UniProt P10635); assay: Inhibition of CYP2D6 (unknown origin); format: ADME
Chain of Cytochrome P450 2D6 (P10635 whole entry): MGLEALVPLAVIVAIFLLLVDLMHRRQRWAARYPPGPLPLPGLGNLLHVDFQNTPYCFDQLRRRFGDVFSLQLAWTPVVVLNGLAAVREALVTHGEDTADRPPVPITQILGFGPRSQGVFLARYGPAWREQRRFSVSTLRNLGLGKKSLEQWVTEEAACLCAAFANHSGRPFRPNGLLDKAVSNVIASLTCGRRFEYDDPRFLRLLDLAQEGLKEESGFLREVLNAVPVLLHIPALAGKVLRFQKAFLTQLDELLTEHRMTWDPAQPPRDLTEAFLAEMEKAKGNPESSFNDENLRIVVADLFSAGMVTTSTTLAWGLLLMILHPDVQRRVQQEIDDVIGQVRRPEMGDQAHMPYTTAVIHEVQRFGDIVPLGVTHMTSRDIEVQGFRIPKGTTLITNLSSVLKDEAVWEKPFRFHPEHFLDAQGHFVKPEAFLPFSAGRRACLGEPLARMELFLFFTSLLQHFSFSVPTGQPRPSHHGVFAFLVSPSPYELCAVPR

hERG (KCNH2) = hERG (KCNH2) (Homo sapiens, UniProt Q12809); assay: Inhibition of human ERG at 10 uM relative to control; format: toxicity
Chain of hERG (KCNH2) (Q12809 whole entry): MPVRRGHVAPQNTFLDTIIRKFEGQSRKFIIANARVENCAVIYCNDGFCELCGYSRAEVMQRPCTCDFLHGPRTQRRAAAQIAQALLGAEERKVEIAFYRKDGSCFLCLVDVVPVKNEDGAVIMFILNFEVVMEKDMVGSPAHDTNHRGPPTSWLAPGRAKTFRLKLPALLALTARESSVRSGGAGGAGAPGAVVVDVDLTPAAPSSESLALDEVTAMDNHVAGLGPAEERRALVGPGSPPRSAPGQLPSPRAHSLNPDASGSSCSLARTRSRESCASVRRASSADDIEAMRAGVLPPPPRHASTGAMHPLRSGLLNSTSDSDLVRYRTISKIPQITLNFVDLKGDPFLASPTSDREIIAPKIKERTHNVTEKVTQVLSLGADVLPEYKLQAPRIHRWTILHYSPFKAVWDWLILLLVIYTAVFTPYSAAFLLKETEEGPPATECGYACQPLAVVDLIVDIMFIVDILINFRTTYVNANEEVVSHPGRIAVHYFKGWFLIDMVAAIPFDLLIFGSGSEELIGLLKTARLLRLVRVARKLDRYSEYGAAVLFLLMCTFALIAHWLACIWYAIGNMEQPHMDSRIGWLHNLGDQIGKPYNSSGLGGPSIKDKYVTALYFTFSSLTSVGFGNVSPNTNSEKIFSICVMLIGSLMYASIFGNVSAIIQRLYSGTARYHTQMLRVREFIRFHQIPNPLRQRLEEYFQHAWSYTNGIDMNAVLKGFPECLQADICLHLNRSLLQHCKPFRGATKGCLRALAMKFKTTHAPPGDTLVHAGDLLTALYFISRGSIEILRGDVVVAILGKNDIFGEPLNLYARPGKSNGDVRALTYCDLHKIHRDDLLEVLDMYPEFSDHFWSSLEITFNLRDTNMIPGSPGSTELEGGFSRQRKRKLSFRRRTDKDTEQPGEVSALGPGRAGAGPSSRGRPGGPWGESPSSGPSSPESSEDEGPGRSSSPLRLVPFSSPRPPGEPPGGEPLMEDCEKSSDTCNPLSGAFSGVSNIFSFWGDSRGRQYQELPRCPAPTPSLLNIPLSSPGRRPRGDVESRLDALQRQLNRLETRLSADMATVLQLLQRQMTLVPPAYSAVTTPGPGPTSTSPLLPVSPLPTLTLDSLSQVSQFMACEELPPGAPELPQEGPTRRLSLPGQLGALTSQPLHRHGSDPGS

Homo sapiens [3] = organism: Homo sapiens; assay: Selectivity for human GPR6 over human GRP3 assessed as fold change
Homo sapiens [4] = organism: Homo sapiens; assay: Selectivity for human GPR6 over human GRP12 assessed as fold change
Mus musculus [5] = assay: Reversal of haloperidol-induced catalepsy in GPR6 knock out mouse assessed as reduction in catalepsy at 0.3 mg/kg, ip measured after 120 min; format: functional, organism-based
Method in brief: (§1)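 Wild-type C57BL/6J and GPR6 knock-out male mice (n = 6/group): KW6002 at 0.3 mg/kg i.p. given with haloperidol 1 mg/kg i.p. Bar test at 120 min: bar 2' high, maximum 60 s, three trials averaged.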

Mus musculus [6] = assay: Reversal of haloperidol-induced catalepsy in C57BL/6 mouse assessed as reduction in catalepsy at 0.3 mg/kg, ip measured after 120 min; format: functional, organism-based; method in brief: as §1
Rattus norvegicus [7] = assay: Reversal of haloperidol-induced catalepsy in Sprague-Dawley rat assessed as reduction in catalepsy at 0.6 mg/kg, ip measured after 120 min; format: functional, organism-based
Method in brief: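 Positive-control arm in male Sprague-Dawley rats (n = 9–10/group): A2A antagonist KW6002 at 0.6 mg/kg i.p., given together with haloperidol 1 mg/kg i.p. Bar test at 120 min: bar 6' high, up to 60 s, mean of three trials.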

[8] = target: Voltage-gated inwardly rectifying potassium channel KCNH2 (Homo sapiens, UniProt Q12809); assay: Inhibition of human ERG; format: toxicity
Chain of Voltage-gated inwardly rectifying potassium channel KCNH2 (Q12809 whole entry): as above

P-gp (MDR1, ABCB1) = P-gp (MDR1, ABCB1) (Homo sapiens, UniProt P08183); assay: Substrate activity at P-gp (unknown origin) transfected in pig LLC-PK1 cells expressing MDR1 gene assessed as efflux ratio; format: ADME, cell-based
Chain of P-gp (MDR1, ABCB1) (P08183 whole entry): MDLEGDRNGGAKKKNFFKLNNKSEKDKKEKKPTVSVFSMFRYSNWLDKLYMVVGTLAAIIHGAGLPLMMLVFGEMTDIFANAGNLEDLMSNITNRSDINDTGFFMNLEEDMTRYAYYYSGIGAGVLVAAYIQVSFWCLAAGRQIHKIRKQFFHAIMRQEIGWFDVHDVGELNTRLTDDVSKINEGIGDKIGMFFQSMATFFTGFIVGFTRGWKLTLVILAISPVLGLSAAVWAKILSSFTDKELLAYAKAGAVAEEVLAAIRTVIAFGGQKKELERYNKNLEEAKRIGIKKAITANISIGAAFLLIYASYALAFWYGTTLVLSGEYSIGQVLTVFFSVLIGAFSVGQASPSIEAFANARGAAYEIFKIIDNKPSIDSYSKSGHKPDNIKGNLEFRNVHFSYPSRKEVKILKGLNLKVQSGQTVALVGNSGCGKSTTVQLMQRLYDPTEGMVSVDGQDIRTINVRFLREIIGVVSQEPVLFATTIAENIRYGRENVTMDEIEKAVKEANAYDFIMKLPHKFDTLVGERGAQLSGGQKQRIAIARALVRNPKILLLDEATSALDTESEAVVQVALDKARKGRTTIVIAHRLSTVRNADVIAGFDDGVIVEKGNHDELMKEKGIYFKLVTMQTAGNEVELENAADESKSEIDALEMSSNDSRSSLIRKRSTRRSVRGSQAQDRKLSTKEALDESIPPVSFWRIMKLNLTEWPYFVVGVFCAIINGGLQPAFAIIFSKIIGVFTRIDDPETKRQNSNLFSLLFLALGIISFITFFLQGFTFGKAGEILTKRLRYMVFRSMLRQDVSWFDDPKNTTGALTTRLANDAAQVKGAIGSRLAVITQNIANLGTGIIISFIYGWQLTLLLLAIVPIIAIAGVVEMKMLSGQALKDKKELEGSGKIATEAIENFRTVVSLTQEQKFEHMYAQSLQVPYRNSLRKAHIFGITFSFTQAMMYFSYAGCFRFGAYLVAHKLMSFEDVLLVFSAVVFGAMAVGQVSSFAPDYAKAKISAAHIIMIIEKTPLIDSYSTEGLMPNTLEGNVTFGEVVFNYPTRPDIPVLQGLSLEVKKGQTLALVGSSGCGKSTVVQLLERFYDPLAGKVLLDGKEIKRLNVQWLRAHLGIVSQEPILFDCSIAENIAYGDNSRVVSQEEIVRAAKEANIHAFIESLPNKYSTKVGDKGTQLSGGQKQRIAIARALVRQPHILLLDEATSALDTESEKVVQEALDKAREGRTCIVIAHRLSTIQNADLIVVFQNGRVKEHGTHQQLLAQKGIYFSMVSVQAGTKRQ

[9] = target: T1, G-protein coupled receptor 6; assay: Displacement of 3H-RL338 from human GPR6 expressed in T-REx-CHO-GPR6 cells assessed as inhibition constant by competition binding assay; format: cell-based
Method in brief: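 Competition filtration binding on membranes from doxycycline-inducible T-REx-CHO cells expressing human GPR6 (15 μg/well). Tracer is 3H-RL-338, and test compound top concentration is 5 μM final. Buffer: 50 mM Tris pH 7.4, 50 mM NaCl, 6 mM MgCl2, 0.1% fatty acid free BSA, protease inhibitors. Incubated 2 h at room temperature, filtered, washed cold, scintillation counted. IC50 comes from a four-parameter fit; Ki by Cheng–Prusoff using the 3H-RL-338 Kd (2.4 or 5 nM, by batch).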

[10] = Intrinsic clearance in human liver microsomes; format: ADME, Microsome; details: read-out: CLH
[11] = Intrinsic clearance in human hepatocytes; format: ADME, cell-based, Hepatocyte; details: read-out: CLH
[12] = Lipophilicity, log D of compound; format: physicochemical; details: octanol/water
[13] = Unbound intrinsic clearance in human hepatocytes; format: ADME, cell-based, Hepatocyte
[14] = Permeability of compound across apical to basolateral side in pig LLC-PK1 cells expressing MDR1; format: ADME, cell-based, Sus scrofa; details: read-out: permeability
Mus musculus [15] = assay: Reversal of haloperidol-induced catalepsy in GPR6 knock out mouse assessed as reduction in catalepsy at 30 mg/kg, sc measured after 120 min; format: functional, organism-based
Method in brief: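 Male GPR6 knock-out mice (n = 6/group) received haloperidol 1 mg/kg i.p. with vehicle (10% DMSO, 0.5% methylcellulose) or compound 30 mg/kg s.c. at the same time. Bar test at 120 min: bar 2' high, up to 60 s, average of three trials.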

Rattus norvegicus [16] = assay: Reversal of haloperidol-induced catalepsy in Sprague-Dawley rat assessed as reduction in catalepsy at 0.1 to 30 mg/kg, sc measured after 120 min; format: functional, organism-based; details: dose 0.1-30 mg/kg
Method in brief: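 Male Sprague-Dawley rats (n = 9–10/group) received haloperidol 1 mg/kg i.p. together with vehicle (10% DMSO, 0.5% methylcellulose) or compound at 0.1–30 mg/kg s.c. Bar test at 120 min: front paws placed on a bar 6' high, time recorded up to 60 s. Three trials were averaged.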

T1 sequence (P46095 whole entry): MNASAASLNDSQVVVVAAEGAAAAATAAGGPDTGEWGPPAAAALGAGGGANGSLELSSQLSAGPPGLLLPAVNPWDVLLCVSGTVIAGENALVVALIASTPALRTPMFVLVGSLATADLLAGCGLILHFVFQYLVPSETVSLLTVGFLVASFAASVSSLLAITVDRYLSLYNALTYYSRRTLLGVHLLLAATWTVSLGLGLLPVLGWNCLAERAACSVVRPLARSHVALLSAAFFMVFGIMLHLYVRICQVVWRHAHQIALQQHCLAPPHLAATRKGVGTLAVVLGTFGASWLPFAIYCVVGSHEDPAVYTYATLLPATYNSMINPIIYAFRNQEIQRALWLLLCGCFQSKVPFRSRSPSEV

SMILES	EC50 [1]	Emax [2]	IC50 (Cytochrome P450 2D6)	inhibition at 10 µM (hERG (KCNH2))	fold change (FC) (Homo sapiens [3])	fold change (FC) (Homo sapiens [4])	also measured
N#Cc1ccc2nc(N3CCN(Cc4cc(Cl)ccc4Cl)CC3)c(NC3CC3)nc2c1	174 nM	107%					
Clc1ccc(Cl)c(CN2CCN(c3nc4ccncc4nc3NC3CC3)CC2)c1	55 nM	102%					
Cc1cccc(CN2CCN(c3nc4ccccc4nc3NC3CC3)CC2)c1	14000 nM	110%					
Clc1ccc(Cl)c(CN2CCN(c3nc4ccccc4nc3NC3CC3)CC2)c1	2100 nM	89%					
Cc1cc2nc(N3CCC(Oc4ccc(F)cc4F)CC3)c(NC(C)C)nc2cn1	61000 nM		3980 nM	71%	19	47	
Cc1cc2nc(NC3CC3)c(N3CCN(Cc4ccc(F)cc4F)CC3)nc2cn1	29 nM		3980 nM	23%	14	78	
Cc1cc2nc(NC(C)C)c(N3CCN(Cc4ccc(F)cc4F)CC3)nc2cn1	51000 nM		3980 nM	13%	5	19	
CCC(=O)N1CCc2nc(N3CCN(Cc4ccc(F)cc4F)CC3)c(NC(C)C)nc2C1	30 nM		> 10000 nM		20	16	
Clc1ccc(Cl)c(CN2CCN(c3nc4cnccc4nc3NC3CC3)CC2)c1	53 nM	110%					
COc1ccc2nc(N3CCN(Cc4cc(Cl)ccc4Cl)CC3)c(NC3CC3)nc2c1	4100 nM	90%					
CCn1c(=O)c2c(nc(/C=C/c3ccc(OC)c(OC)c3)n2C)n(CC)c1=O							Activity (Mus musculus [5]): Active; Activity (Mus musculus [6]): Active; Activity (Rattus norvegicus [7]): Active
Fc1ccc2nc(N3CCN(Cc4cc(Cl)ccc4Cl)CC3)c(NC3CC3)nc2c1	1200 nM	90%					
CC(C)Nc1nc2cc(C#N)ncc2nc1N1CCC(Oc2ccc(F)cc2F)CC1	55 nM				6	13	
CN(C)C(=O)c1ccc2nc(NC3CC3)c(N3CCN(Cc4cc(Cl)ccc4Cl)CC3)nc2c1	90 nM	105%					
Fc1ccc(F)c(CN2CCN(c3nc4cnccc4nc3NC3CC3)CC2)c1	151 nM		126 nM	40%			
Cc1cc2nc(NC3CC3)c(N3CCC(Oc4ccc(F)cc4F)CC3)nc2cn1	29 nM		6310 nM	75%	19	105	
Cc1ccc2nc(N3CCN(Cc4cc(Cl)ccc4Cl)CC3)c(NC3CC3)nc2c1	16000 nM	90%					
CC(=O)N1CCc2nc(N3CCC(Oc4ccc(F)cc4F)CC3)c(N[C@@H]3CCOC3)nc2C1	38000 nM						IC50 [8]: 3500 nM; efflux ratio (P-gp (MDR1, ABCB1)): 0.7; Ki [9]: 9.4 nM; CLint scaled [10]: 62 mL/min/kg; CLint scaled [11]: 48 mL/min/kg; logD [12]: 3.6; fraction unbound [13]: 0.51; Papp A→B [14]: 17 ×10⁻⁶ cm/s
CC(C)Nc1nc2ccncc2nc1N1CCN(Cc2ccc(F)cc2F)CC1	21 nM				9	14	
Fc1ccc(Cl)cc1CN1CCN(c2nc3cnccc3nc2NC2CC2)CC1	29 nM				638	15	
Cc1cc2nc(NC(C)C)c(N3CCC(Oc4ccc(F)cc4F)CC3)nc2cn1	16 nM		6310 nM	75%	13	27	
Fc1ccc(CN2CCN(c3nc4cnccc4nc3NC3CC3)CC2)c(F)c1	39 nM		50.1 nM	40%	21	80	efflux ratio (P-gp (MDR1, ABCB1)): 0.5; Ki [9]: 7 nM; Activity (Mus musculus [15]): inactive; Papp A→B [14]: 16 ×10⁻⁶ cm/s; Activity (Rattus norvegicus [16]): Dose-Dependent Effect
Cc1cc2nc(N3CCC(Oc4ccc(F)cc4F)CC3)c(NC3CC3)nc2cn1	95 nM		6310 nM		19	105	
Cc1cccc(CN2CCN(c3nc4nonc4nc3NC3CC3)CC2)c1	43000 nM	73%					
CC(C)Nc1nc2c(nc1N1CCC(Oc3ccc(F)cc3F)CC1)CCN(C)C2	89 nM		> 10000 nM	36%	21	69	

Source: ChEMBL document CHEMBL5038577, “First-Time Disclosure of CVN424, a Potent and Selective GPR6 Inverse Agonist for the Treatment of Parkinson's Disease: Discovery, Pharmacological Validation, and Identification of a Clinical Candidate” (J Med Chem, 2021)
